# Assay results of several laboratories.
# Lines come from different studies, so protocols differ.
# Target: Testis-specific serine/threonine-protein kinase 1 (TSSK1B, Homo sapiens, UniProt Q9BXA7)
# Sequence (Q9BXA7 1-367, as in one of the studies): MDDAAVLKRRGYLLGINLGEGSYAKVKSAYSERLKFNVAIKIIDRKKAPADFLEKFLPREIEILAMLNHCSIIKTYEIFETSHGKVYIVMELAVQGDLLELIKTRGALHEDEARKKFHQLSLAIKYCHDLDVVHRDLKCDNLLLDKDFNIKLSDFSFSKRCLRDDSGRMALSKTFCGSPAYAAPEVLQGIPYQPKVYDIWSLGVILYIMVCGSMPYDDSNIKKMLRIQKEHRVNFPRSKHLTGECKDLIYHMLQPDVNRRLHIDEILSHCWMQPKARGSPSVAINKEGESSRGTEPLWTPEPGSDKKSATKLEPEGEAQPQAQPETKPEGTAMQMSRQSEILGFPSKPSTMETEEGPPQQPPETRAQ
Compound,test,setting,measurement,result
O=C1Nc2ccc(Cl)cc2C1=Cc1cc(Cl)c(O)c(Cl)c1,cell-free assay,0.5 µM,remaining signal,88.2%
Cc1cc(NC(=O)c2cccc3cc(-c4cccc5[nH]nc(N)c45)ccc23)ccc1F,"enzyme activity, inhibitor",0.1 µM,activity vs control,86%
O=C1NC(=O)c2cc(Nc3ccc(F)cc3)c(Nc3ccc(F)cc3)cc21,cell-free assay,0.5 µM,remaining signal,90.2%
C[C@H](c1cccc(C#N)c1)n1cc(Cl)cc(C(N)=O)c1=N,"cell-free assay, competition with immobilised ligand",1 µM,remaining binding,96%
CN1CC(Oc2cnc(C#N)cc2-c2ccn3nc(NC(=O)C4CC4)cc3c2)C1,"enzyme activity, inhibitor",1 µM,inhibition,9%
N#Cc1ccc(Nc2ccc3[nH]c(=O)[nH]c3c2)c(Cl)c1,"cell-free assay, competition with immobilised ligand",1 µM,remaining binding,56%
CNC(=O)c1cc(Oc2ccc(NC(=O)Nc3ccc(Cl)c(C(F)(F)F)c3)cc2)ccn1,"enzyme activity, inhibitor",10 µM,inhibition,2%
CCCOc1ccc(OC)c(F)c1C(=O)c1ccc(C(=O)N[C@@H]2CNC[C@H]2NC(=O)c2ccc3[nH]ncc3c2)cc1,"enzyme activity, inhibitor",10 µM,remaining activity,70%
CNC(=O)c1ccc(Nc2ncc(C(F)(F)F)c(NCc3nccnc3N(C)S(C)(=O)=O)n2)cc1,"cell-free assay, competition with immobilised ligand",0.1 µM,remaining binding,64%
CN(C)C1CCN(CC#Cc2nn(C3CCCC3)c3nc(NCc4ccccc4)ncc23)C1 (centres unmarked),"enzyme activity, inhibitor, FRET",0.1 µM,inhibition,4%
O=C(Nc1cnn(-c2csc(C(=O)NC3COC3)c2)c1)Nc1ccccc1Cl,"enzyme activity, inhibitor",5 µM,remaining activity,102%
Cc1ccc(NC(=O)c2ccc(C)c(C(F)(F)F)c2)cc1C#Cc1nn(C2CCC(O)CC2)c2ncnc(N)c12 (centres unmarked),cell-free assay,10 µM,remaining signal,100%
COc1cc2ncnc(Nc3ccc(Oc4ccccc4)c(C)c3C)c2cc1OC,"enzyme activity, inhibitor",1 µM,inhibition,4%
CC(C)(C)c1nc2c(s1)c1nc(N)ncc1c1ccc(NS(=O)(=O)c3c(F)cccc3F)c(F)c12,"enzyme activity, inhibitor, radiometric",1 µM,remaining activity,88%
COc1cc(Cl)c(C(=O)N[C@@H](CN[C@H]2CC[C@@H](N)CC2)Cc2ccc(C#N)cc2)cc1-c1ccc(CN[C@H](C)c2ccc(C)cc2)o1,"enzyme activity, inhibitor",1 µM,remaining activity,101%
O=S(=O)(NC1CCC(c2cc(F)ccc2F)(S(=O)(=O)c2ccc(Cl)cc2)CC1)C(F)(F)F (centres unmarked),"cell-free assay, competition with immobilised ligand",1 µM,remaining binding,100%
COc1cc(Nc2cnc(C#N)c(O[C@H](C)CN(C)C)n2)ncc1-c1cnn(C)c1,"enzyme activity, inhibitor, radiometric",1 µM,remaining activity,72%
FC(F)(F)c1ccc2c(c1)nc(-c1cccnc1)n2C1CC1,"cell-free assay, competition with immobilised ligand",1 µM,remaining binding,100%
Cc1ccc(Nc2nccc(N(C)c3ccc4c(C)n(C)nc4c3)n2)cc1S(N)(=O)=O,"enzyme activity, inhibitor",0.3 µM,inhibition,-1%
Cc1nc(N2CC[C@@H](O)C2)ncc1-c1cc(C(F)(F)F)cc2[nH]ncc12,"binding, competition with immobilised ligand",1 µM,remaining binding,98%
Nc1ncnc2occ(-c3ccc(NC(=O)Nc4cc(C(F)(F)F)ccc4F)cc3)c12,"cell-free assay, inhibitor",20 µM,remaining signal,52%
CC(=O)C1=C(C)N(c2cccc(C(F)(F)F)c2)C(=O)N[C@@H]1c1ccc(C#N)nc1,"cell-free assay, competition with immobilised ligand",1 µM,remaining binding,100%
CCN(CC)CCNC(=O)c1c(C)[nH]c(/C=C2\C(=O)Nc3ccc(F)cc32)c1C,"enzyme activity, inhibitor",0.3 µM,inhibition,-1%
